pEC50, pIC50: −log10 of the molar value. Calls of active or inactive are those of the source.
Experiments:
[1] = system: 518A2; assay: Cytotoxicity against human 518A2 cells; format: functional, cell-based
[2] = system: A2780; assay: Cytotoxicity against human A2780 cells; format: functional, cell-based
[3] = system: HT-29; assay: Cytotoxicity against human HT-29 cells; format: functional, cell-based
[4] = system: MCF7; assay: Cytotoxicity against human MCF7 cells; format: functional, cell-based
[5] = system: A549; assay: Cytotoxicity against human A549 cells; format: functional, cell-based
[6] = system: 8505C; assay: Cytotoxicity against human 8505C cells; format: functional, cell-based
[7] = system: FaDu; assay: Cytotoxicity against human FADU cells assessed as reduction in cell viability incubated fro 96 hrs by SRB assay; format: functional, cell-based
[8] = system: A2780; assay: Cytotoxicity against human A2780 cells assessed as reduction in cell viability incubated fro 96 hrs by SRB assay; format: functional, cell-based; conditions: A2780, 96 h
Method in brief: (§1)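 Sulforhodamine B photometric assay after 96 h treatment. Monolayers were grown in RPMI 1640 with L-glutamine, 10% heat-inactivated FBS and penicillin/streptomycin at 37 °C in humidified 5% CO2. Cut-off was 30 μM, or 60 μM for the parent. EC50 was averaged from at least three independent experiments, each in four replicates. Betulinic acid was the positive standard.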

[9] = system: HT-29; assay: Cytotoxicity against human HT-29 cells assessed as reduction in cell viability incubated fro 96 hrs by SRB assay; format: functional, cell-based; conditions: HT-29, 96 h; method in brief: as §1
[10] = system: A-375; assay: Cytotoxicity against human A375 cells assessed as reduction in cell viability incubated fro 96 hrs by SRB assay; format: functional, cell-based; conditions: A-375, 96 h; method in brief: as §1
[11] = system: SW-1736; assay: Cytotoxicity against human SW1736 cells assessed as reduction in cell viability incubated fro 96 hrs by SRB assay; format: functional, cell-based; conditions: SW-1736, 96 h; method in brief: as §1
[12] = system: Leishmania infantum; assay: Antileishmanial activity against Leishmania infantum MHOM/BR/70/BH46 intracellular amastigotes infected in canine DH82 cells assessed as as inhibition of cell growth at 1000 uM incubated for 48 hrs by ELISA method; format: functional; conditions: MHOM/BR/70/BH46, DH82, 48 h, read-out: GI
[13] = system: Leishmania infantum; assay: Antileishmanial activity against Leishmania infantum MHOM/BR/70/BH46 intracellular amastigotes infected in canine DH82 cells assessed as as inhibition of cell growth incubated for 48 hrs by ELISA method; format: functional, organism-based; conditions: MHOM/BR/70/BH46, DH82, 48 h
Method in brief: (§2)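 L. infantum BH46 intracellular amastigotes. Phase II testing at 0.1, 1.0, 10 and 100 μM. IC50 is the concentration inhibiting in vitro growth by 50%, taken from dose-response curves (log concentration vs inhibition) run in four replicates. Potassium antimonyl tartrate trihydrate served as positive control.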

[14] = Cytotoxicity in dog DH82 cells assessed as reduction in cell viability incubated for 48 hrs by MTT assay; format: cell-based, Canis lupus familiaris
Method in brief: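 DH82 canine macrophage viability was monitored microscopically and by MTT colorimetric assay. CC50 is the concentration cytotoxic to 50% of DH82 cells. Potassium antimonyl tartrate trihydrate was the positive control.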

[15] = Selectivity index, ratio of CC50 for dog DH82 cells to IC50 for antileishmanial activity against Leishmania infantum MHOM/BR/70/BH46 intracellular amastigotes infected in canine DH82 cells; format: toxicity, cell-based; conditions: read-out: Ratio CC50/IC50
Method in brief: (§3)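 SI = CC50 in DH82 macrophages (MTT) divided by IC50 against intracellular L. infantum BH46 amastigotes.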

[16] = Ratio of selectivity index of test compound to potassium antimonyl tartrate by measuring ratio of CC50 for dog DH82 cells to IC50 for antileishmanial activity against Leishmania infantum MHOM/BR/70/BH46 intracellular amastigotes infected in canine DH82 cells; format: toxicity, cell-based
[17] = Ratio of selectivity index of test compound to hederagenin by measuring ratio of CC50 for dog DH82 cells to IC50 for antileishmanial activity against Leishmania infantum MHOM/BR/70/BH46 intracellular amastigotes infected in canine DH82 cells; format: toxicity, cell-based
[18] = system: Leishmania infantum; assay: Antileishmanial activity against Leishmania infantum MHOM/BR/70/BH46 intracellular amastigotes infected in canine DH82 cells assessed as as inhibition of cell growth; format: functional, organism-based; conditions: MHOM/BR/70/BH46, DH82; method in brief: as §2
[19] = Selectivity index, ratio of CC50 for dog DH82 cells to IC50 for Leishmania infantum MHOM/BR/70/BH46 intracellular amastigotes infected in canine DH82 cells; format: toxicity, cell-based; method in brief: as §3
[20] = Cytotoxicity in African green monkey BGM cells assessed as reduction in cell viability incubated for 48 hrs by MTT assay; format: cell-based; conditions: chlorocebus aethiops
Method in brief: (§4)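 MTT colorimetric assay with microscopic monitoring. CC50 is the concentration cytotoxic to 50% of BGM or HepG2 cells. Potassium antimonyl tartrate trihydrate was the positive control.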

[21] = Selectivity index, ratio of CC50 for African green monkey BGM cells to IC50 for antileishmanial activity against Leishmania infantum MHOM/BR/70/BH46 intracellular amastigotes infected in canine DH82 cells; format: toxicity, cell-based; conditions: read-out: Ratio CC50/IC50
Method in brief: (§5)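 SI = CC50 in BGM or HepG2 cells (MTT) divided by the intracellular amastigote IC50.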

[22] = Cytotoxicity in human HepG2 cells assessed as reduction in cell viability incubated for 48 hrs by MTT assay; format: cell-based; method in brief: as §4
[23] = Selectivity index, ratio of CC50 for human HepG2 cells to IC50 for antileishmanial activity against Leishmania infantum MHOM/BR/70/BH46 intracellular amastigotes infected in canine DH82 cells; format: toxicity, cell-based; conditions: read-out: Ratio CC50/IC50; method in brief: as §5
[24] = system: HT-29; assay: Induction of cell morphology changes in human HT-29 cells at 15 uM incubated for 24 hrs by AO/PI staining based fluorescence microscopy; format: functional
Method in brief: (§6)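 HT29 cells were treated for 24 h, then stained with acridine orange and propidium iodide. Morphology and membrane permeability were assessed by fluorescence microscopy against an untreated control.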

[25] = system: HT-29; assay: Induction of cell membrane permeability changes in human HT-29 cells at 15 uM incubated for 24 hrs by AO/PI staining based fluorescence microscopy; format: functional; method in brief: as §6
[26] = system: Leishmania infantum; assay: Antiparasitic activity against Leishmania infantum; format: functional, organism-based

Structure (SMILES)	pEC50 [1]	pEC50 [2]	pEC50 [3]	pEC50 [4]	pEC50 [5]	pEC50 [6]	pEC50 [7]	pEC50 [8]	pEC50 [9]	pEC50 [10]	pEC50 [11]	inhibition of growth at 1000 µM [12] [%]	pIC50 [13]	CC50 at 48 h [14] [µM]	selectivity ratio [15]	CC50 at 48 h [20] [µM]	selectivity ratio [21]	CC50 at 48 h [22] [µM]	selectivity ratio [23]	also measured
CC1(C)CC[C@]2(C(=O)OCc3cn(Cc4cccc(Cl)c4)nn3)CC[C@]3(C)C(=CC[C@@H]4[C@@]5(C)CC[C@H](O)[C@@](C)(CO)[C@@H]5CC[C@]43C)[C@@H]2C1	5.39 to 5.52	5.39 to 5.52	5.39 to 5.52	5.39 to 5.52	5.39 to 5.52	5.39 to 5.52														
CC1(C)CC[C@]2(C(=O)OCc3cn(Cc4ccccc4F)nn3)CC[C@]3(C)C(=CC[C@@H]4[C@@]5(C)CC[C@H](O)[C@@](C)(COCc6cn(Cc7ccccc7F)nn6)[C@@H]5CC[C@]43C)[C@@H]2C1							< 4.52	4.67	4.79	4.55	< 4.52	65	5.25	> 1000	> 178	> 1000	> 178	> 1000	> 178	Ratio [16]: 1780; Ratio [17]: 8; pIC50 [18]: 5.25; selectivity ratio [19]: > 178
CC1(C)CC[C@]2(C(=O)OCc3cn(CC(=O)c4ccc(C#N)cc4)nn3)CC[C@]3(C)C(=CC[C@@H]4[C@@]5(C)CC[C@H](O)[C@@](C)(COCc6cn(CC(=O)c7ccc(C#N)cc7)nn6)[C@@H]5CC[C@]43C)[C@@H]2C1							4.92	4.95	5.13	4.97	4.92	8.8								Activity [24]: inactive; Activity [25]: inactive
CC1(C)CC[C@]2(C(=O)OCc3cn(Cc4cccc(Br)c4)nn3)CC[C@]3(C)C(=CC[C@@H]4[C@@]5(C)CC[C@H](O)[C@@](C)(CO)[C@@H]5CC[C@]43C)[C@@H]2C1	5.39 to 5.52	5.39 to 5.52	5.39 to 5.52	5.39 to 5.52	5.39 to 5.52	5.39 to 5.52														pIC50 [26]: 4.47 to 4.49
Cc1ccc(C(=O)Cn2cc(COC[C@@]3(C)[C@@H]4CC[C@]5(C)[C@H](CC=C6[C@@H]7CC(C)(C)CC[C@]7(C(=O)OCc7cn(CC(=O)c8ccc(C)cc8)nn7)CC[C@]65C)[C@@]4(C)CC[C@@H]3O)nn2)cc1							< 4.52	< 4.52	< 4.52	< 4.52	< 4.52	63.7	5.13	> 1000	> 135	> 1000	> 135	> 1000	> 135	Ratio [16]: 10; Ratio [17]: 14
CC1(C)CC[C@]2(C(=O)OCc3cn(Cc4ccc(F)cc4F)nn3)CC[C@]3(C)C(=CC[C@@H]4[C@@]5(C)CC[C@H](O)[C@@](C)(COCc6cn(Cc7ccc(F)cc7F)nn6)[C@@H]5CC[C@]43C)[C@@H]2C1							< 4.52	< 4.52	< 4.52	< 4.52	< 4.52	52.4	3.81	140	0.9	99.7	0.6	105	0.7	
CC1(C)CC[C@]2(C(=O)OCc3cn(Cc4cccc([N+](=O)[O-])c4)nn3)CC[C@]3(C)C(=CC[C@@H]4[C@@]5(C)CC[C@H](O)[C@@](C)(CO)[C@@H]5CC[C@]43C)[C@@H]2C1	5.39 to 5.52	5.39 to 5.52	5.39 to 5.52	5.39 to 5.52	5.39 to 5.52	5.39 to 5.52														

— ChEMBL document CHEMBL4130483, “Leishmanicidal and cytotoxic activity of hederagenin-bistriazolyl derivatives” (Eur J Med Chem, 2017)
